Measurements as given in ChEMBL document CHEMBL1142703, “Novel ligands for the chemokine receptor-3 (CCR3): a receptor-modeling study based on 5D-QSAR” (J Med Chem, 2005).

What follows are compounds tested against T1, C-C chemokine receptor type 3 (Homo sapiens, UniProt P51677) (assay: Inhibition of [125I]eotaxin-1 binding to human chemokine receptor (hCCR3-C1)).
T1 sequence (P51677 whole entry): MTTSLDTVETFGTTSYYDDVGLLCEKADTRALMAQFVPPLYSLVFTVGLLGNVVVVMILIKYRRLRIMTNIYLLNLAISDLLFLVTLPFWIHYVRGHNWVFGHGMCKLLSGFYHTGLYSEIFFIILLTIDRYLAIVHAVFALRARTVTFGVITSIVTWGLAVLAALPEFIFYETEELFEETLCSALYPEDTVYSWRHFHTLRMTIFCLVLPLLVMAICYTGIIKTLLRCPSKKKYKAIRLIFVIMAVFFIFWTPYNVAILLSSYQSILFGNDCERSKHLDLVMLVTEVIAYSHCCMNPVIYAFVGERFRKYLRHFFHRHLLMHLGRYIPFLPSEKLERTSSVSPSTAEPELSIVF
In short: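 K562 leukemia myelogenic blast cells transfected with human CCR3 (hCCR3-C1). Binding of the radioligand 125I-eotaxin-1 was measured in a scintillation proximity format. Controls: specific binding with no displacer added, and nonspecific binding with unlabeled eotaxin or test compound added. Bound radioactivity was counted by scintillation. Ki was obtained by iterative fitting of the data to a law-of-mass-action model.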

Compound	Ki
COc1ccc(C(CNC(=O)Nc2cc(Cl)cc(Cl)c2)N2CCN(C3CCCCC3)CC2)cc1 (stereo not given)	830 nM
O=C(NCC(c1ccc(C(F)(F)F)cc1)N1CCN(C2CCCCC2)CC1)Nc1cc(Cl)cc(Cl)c1 (stereo not given)	932 nM
CC(C)(C)c1ccc(CCNCC(c2ccc(C(F)(F)F)cc2)N2CCN(C3CCCCC3)CC2)cc1 (stereo not given)	832 nM
CN(C)c1ccc(CCNCC(c2ccc(C(C)(C)C)cc2)N2CCN(C3CCCCC3)CC2)cc1 (stereo not given)	312 nM
CN(C)c1ccc(C(CNC(=O)Nc2cc(Cl)cc(Cl)c2)N2CCN(C3CCCCC3)CC2)cc1 (stereo not given)	987 nM
CC(C)(C)c1ccc(C(CNC(=O)Nc2ccc(F)cc2)N2CCN(C3CCCCC3)CC2)cc1 (stereo not given)	1120 nM
CN1CCN(C(CNC(=O)Nc2ccc(F)cc2)c2ccc(N(C)C)cc2)CC1 (stereo not given)	7750 nM
COc1ccc(C(CNCCc2ccc(C(C)(C)C)cc2)N2CCN(C3CCCCC3)CC2)cc1 (stereo not given)	629 nM
COc1ccc(C(CNC(=O)Nc2ccc(F)cc2)N2CCN(C3CCCCC3)CC2)cc1 (stereo not given)	1030 nM
O=C(Cc1cc(Cl)cc(Cl)c1)NCC(c1ccccc1)N1CCN(C2CCCCC2)CC1 (stereo not given)	62500 nM
Fc1ccc(CCNCC(c2ccc(C(F)(F)F)cc2)N2CCN(C3CCCCC3)CC2)cc1 (stereo not given)	895 nM
Cc1ccc(NC(=O)NCC(c2ccc(C(F)(F)F)cc2)N2CCN(C3CCCCC3)CC2)cc1 (stereo not given)	1070 nM
O=C(NCC(c1ccc(C(F)(F)F)cc1)N1CCN(C2CCCCC2)CC1)Nc1ccc(F)cc1 (stereo not given)	1110 nM
COc1ccc(NC(=O)NCC(c2ccc(C(F)(F)F)cc2)N2CCN(c3ccccc3)CC2)cc1 (stereo not given)	14800 nM
COc1ccccc1NC(=O)NCC(c1ccc(C(F)(F)F)cc1)N1CCN(C)CC1 (stereo not given)	3350 nM
FC(F)(F)c1ccc(C(CNCCc2cc(Cl)cc(Cl)c2)N2CCN(C3CCCCC3)CC2)cc1 (stereo not given)	129 nM
CN(C)c1ccc(CCNCC(c2ccc(C(F)(F)F)cc2)N2CCN(c3ccccc3)CC2)cc1 (stereo not given)	605 nM
COc1ccc(CCNCC(c2ccc(C(C)(C)C)cc2)N2CCN(c3ccccc3)CC2)cc1 (stereo not given)	768 nM
CN(C)c1ccc(CCNCC(c2ccccc2)N2CCN(c3ccccc3)CC2)cc1 (stereo not given)	1770 nM
COc1ccc(C(CNCCc2ccc(C)cc2)N2CCN(C3CCCCC3)CC2)cc1 (stereo not given)	914 nM
COc1ccc(NC(=O)NCC(c2ccc(C(F)(F)F)cc2)N2CCN(C3CCCCC3)CC2)cc1 (stereo not given)	1710 nM
COc1ccc(C(CNC(=O)Cc2ccccc2)N2CCN(c3ccccc3)CC2)cc1 (stereo not given)	40200 nM
COc1ccc(NC(=O)NCC(c2ccc(C(C)(C)C)cc2)N2CCN(C3CCCCC3)CC2)cc1 (stereo not given)	1980 nM
Cc1ccc(CCNCC(c2ccc(C(F)(F)F)cc2)N2CCN(C3CCCCC3)CC2)cc1 (stereo not given)	545 nM
COc1ccccc1CCNCC(c1ccc(C(F)(F)F)cc1)N1CCN(C2CCCCC2)CC1 (stereo not given)	118 nM
COc1ccc(NC(=O)NCC(c2ccccc2OC)N2CCN(C3CCCCC3)CC2)cc1 (stereo not given)	10500 nM
CC(C)CC(CNC(=O)Nc1ccc(Cl)cc1)N1CCN(C2CCCCC2)CC1 (stereo not given)	429 nM

Compound	Ki
O=C(NCC(c1ccccc1)N1CCN(C2CCCCC2)CC1)Nc1cc(Cl)cc(Cl)c1 (stereo not given)	1250 nM
CC(C)(C)c1ccc(C(CNCCc2cc(Cl)cc(Cl)c2)N2CCN(C3CCCCC3)CC2)cc1 (stereo not given)	224 nM
CC(C)(C)c1ccc(CCNCC(c2ccc(C(C)(C)C)cc2)N2CCN(C3CCCCC3)CC2)cc1 (stereo not given)	349 nM
CN(C)c1ccc(CCNCC(c2ccc(C(F)(F)F)cc2)N2CCN(C3CCCCC3)CC2)cc1 (stereo not given)	1080 nM
CN(C)c1ccc(C(CNCCc2ccc(C(F)(F)F)cc2)N2CCN(c3ccccc3)CC2)cc1 (stereo not given)	1670 nM
COc1ccc(C(CNC(=O)Nc2ccc(C(C)(C)C)cc2)N2CCN(C3CCCCC3)CC2)cc1 (stereo not given)	910 nM
O=C(NCC(c1ccc(C(F)(F)F)cc1)N1CCN(C2CCCCC2)CC1)Nc1ccc(C(F)(F)F)cc1 (stereo not given)	1310 nM
O=C(NCC(c1ccccc1)N1CCN(C2CCCCC2)CC1)Nc1ccc(F)cc1 (stereo not given)	6360 nM
FC(F)(F)c1ccc(CCNCC(c2ccccc2)N2CCN(C3CCCCC3)CC2)cc1 (stereo not given)	1310 nM
COc1ccccc1C(CNC(=O)Nc1cc(Cl)cc(Cl)c1)N1CCN(C2CCCCC2)CC1 (stereo not given)	897 nM
Cc1ccc(CC(=O)NCC(c2ccccc2)N2CCN(c3ccccc3)CC2)cc1 (stereo not given)	26900 nM
Cc1ccc(NC(=O)NCC(c2ccccc2)N2CCN(C3CCCCC3)CC2)cc1 (stereo not given)	5390 nM
FC(F)(F)c1ccc(C(CNCCc2ccccc2)N2CCN(C3CCCCC3)CC2)cc1 (stereo not given)	484 nM
COc1ccc(CCNCC(c2ccc(C(C)(C)C)cc2)N2CCN(C3CCCCC3)CC2)cc1 (stereo not given)	346 nM
COc1ccc(C(CNCCc2cc(C)cc(C)c2)N2CCN(C3CCCCC3)CC2)cc1 (stereo not given)	50 nM
Cc1ccc(CCNCC(c2ccc(N(C)C)cc2)N2CCN(c3ccccc3)CC2)cc1 (stereo not given)	435 nM
O=C(NCC(c1ccccc1)N1CCN(C2CCCCC2)CC1)Nc1ccc(C(F)(F)F)cc1 (stereo not given)	1460 nM
Fc1ccc(CCNCC(c2ccc(C(F)(F)F)cc2)N2CCN(c3ccccc3)CC2)cc1 (stereo not given)	1200 nM
COc1ccccc1CC(=O)NCC(c1ccccc1OC)N1CCN(c2ccccc2)CC1 (stereo not given)	6000 nM
Cc1cc(C)cc(CCNCC(c2ccc(-c3ccccc3)cc2)N2CCN(C3CCCCC3)CC2)c1 (stereo not given)	517 nM
CN1CCN(C(CNCCc2ccccc2)c2ccccc2)CC1 (stereo not given)	21800 nM
COc1ccc(C(CNCCc2ccc(F)cc2)N2CCN(C)CC2)cc1 (stereo not given)	11700 nM
Cc1cc(C)cc(NC(=O)NCC(CC(C)C)N2CCN(c3ccc(Cl)c(Cl)c3)CC2)c1 (stereo not given)	313 nM
Cc1cc(C)cc(NC(=O)NCC(c2ccc(-c3ccccc3)cc2)N2CCN(C3CCCCC3)CC2)c1 (stereo not given)	326 nM
O=C(NCC(c1ccc(C(F)(F)F)cc1)N1CCN(C2CCCCC2)CC1)Nc1ccccc1 (stereo not given)	479 nM
CC(C)(C)c1ccc(C(CNCCc2ccc(C(F)(F)F)cc2)N2CCN(C3CCCCC3)CC2)cc1 (stereo not given)	231 nM
CN(C)c1ccc(NC(=O)NCC(c2ccc(C(C)(C)C)cc2)N2CCN(C3CCCCC3)CC2)cc1 (stereo not given)	1720 nM

Compound	Ki
COc1ccc(C(CNCCc2ccc(C)cc2)N2CCN(c3ccccc3)CC2)cc1 (stereo not given)	597 nM
CC(C)(C)c1ccc(C(CNC(=O)Nc2ccccc2)N2CCN(C3CCCCC3)CC2)cc1 (stereo not given)	1130 nM
COc1ccccc1CCNCC(c1ccc(C(C)(C)C)cc1)N1CCN(C2CCCCC2)CC1 (stereo not given)	216 nM
Cc1ccc(NC(=O)NCC(CC(C)C)N2CCN(c3ccc(Cl)c(Cl)c3)CC2)cc1 (stereo not given)	179 nM
Cc1ccc(NC(=O)NCC(c2ccc(-c3ccccc3)cc2)N2CCN(C3CCCCC3)CC2)cc1 (stereo not given)	316 nM
COc1ccccc1CCNCC(c1ccc(C(C)(C)C)cc1)N1CCN(c2ccccc2)CC1 (stereo not given)	488 nM
COc1ccc(C(CNCCc2cc(Cl)cc(Cl)c2)N2CCN(C3CCCCC3)CC2)cc1 (stereo not given)	62 nM
COc1ccc(C(CNCCc2ccc(C(F)(F)F)cc2)N2CCN(C3CCCCC3)CC2)cc1 (stereo not given)	929 nM
COc1ccccc1CCNCC(c1ccccc1OC)N1CCN(c2ccccc2)CC1 (stereo not given)	1580 nM
COc1ccccc1C(CNCCc1cc(Cl)cc(Cl)c1)N1CCN(C2CCCCC2)CC1 (stereo not given)	344 nM
CN1CCN(C(CNCCc2ccccc2)c2ccc(C(F)(F)F)cc2)CC1 (stereo not given)	4730 nM
Clc1cc(Cl)cc(CCNCC(c2ccccc2)N2CCN(C3CCCCC3)CC2)c1 (stereo not given)	80 nM
CC(C)(C)c1ccc(NC(=O)NCC(c2ccc(C(C)(C)C)cc2)N2CCN(C3CCCCC3)CC2)cc1 (stereo not given)	2050 nM
CC(C)(C)c1ccc(C(CNCCc2ccccc2)N2CCN(C3CCCCC3)CC2)cc1 (stereo not given)	350 nM
COc1ccc(CCNCC(c2ccc(C(F)(F)F)cc2)N2CCN(C3CCCCC3)CC2)cc1 (stereo not given)	477 nM
COc1ccc(C(CNC(=O)Nc2ccc(C(F)(F)F)cc2)N2CCN(C3CCCCC3)CC2)cc1 (stereo not given)	1530 nM
COc1ccccc1C(CNC(=O)Nc1ccc(C)cc1)N1CCN(c2ccccc2)CC1 (stereo not given)	3540 nM
CN(C)c1ccc(C(CNC(=O)Cc2ccc(C(F)(F)F)cc2)N2CCN(c3ccccc3)CC2)cc1 (stereo not given)	34900 nM
COc1ccc(C(CNCCc2ccccc2)N2CCN(C3CCCCC3)CC2)cc1 (stereo not given)	1040 nM
COc1ccccc1CC(=O)NCC(c1ccc(C(C)(C)C)cc1)N1CCN(c2ccccc2)CC1 (stereo not given)	8850 nM
FC(F)(F)c1ccc(CCNCC(c2ccc(C(F)(F)F)cc2)N2CCN(C3CCCCC3)CC2)cc1 (stereo not given)	782 nM
CC(C)(C)c1ccc(C(CNC(=O)Nc2ccc(C(F)(F)F)cc2)N2CCN(C3CCCCC3)CC2)cc1 (stereo not given)	972 nM
COc1ccccc1NC(=O)NCC(c1ccc(C(F)(F)F)cc1)N1CCN(C2CCCCC2)CC1 (stereo not given)	3650 nM
CC(C)CC(CNC(=O)Nc1cc(Cl)cc(Cl)c1)N1CCN(C2CCCCC2)CC1 (stereo not given)	296 nM
COc1ccc(CCNCC(c2ccc(C(F)(F)F)cc2)N2CCN(c3ccccc3)CC2)cc1 (stereo not given)	393 nM
COc1ccc(C(CNC(=O)Nc2ccc(C)cc2)N2CCN(C3CCCCC3)CC2)cc1 (stereo not given)	2250 nM
